# Screening data from PubChem.
# In the library only some 4.3% were active in any assay of this set; here they are far more common.
# HTR2A ag – activates the mouse 5-HT2A serotonin receptor | activation, % at 7.6 µM | CHO-K1 mHTR2A beta-arrestin complementation, luminescence; percent of 30 µM serotonin response | P35363 | AID 624169 | actives 0.66% (n = 360,000);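 active = activation above a run cutoff, the mean activation of all tested compounds plus 3 SD, cut at about 14% in these data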
# MC4R ag barr – human MC4R agonism via beta-arrestin; activation, % at 8.9 µM; actives 0.98% (n = 360,000); U2OS MC4R beta-arrestin complementation, luminescence; percent of melanotan II response, DMSO zero; P32245;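 active = activation above a per-plate cutoff, the mean activation of sample wells on that plate plus 3 SD, cut at about 8% in these data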
# TAAR1 ag – agonists of human TAAR1; activation, % at 3 µM; actives 0.99% (n = 360,000); CHO RD-HGA16 TAAR1, Fluo-8 calcium fluorescence; vehicle wells 0%, saturating PEA agonist 100%;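 active = activation above the mean activation of all test compounds in the run plus 3 SD, cut at about 38% in these data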
# Target sequence (Q96RJ0 whole entry, looked up): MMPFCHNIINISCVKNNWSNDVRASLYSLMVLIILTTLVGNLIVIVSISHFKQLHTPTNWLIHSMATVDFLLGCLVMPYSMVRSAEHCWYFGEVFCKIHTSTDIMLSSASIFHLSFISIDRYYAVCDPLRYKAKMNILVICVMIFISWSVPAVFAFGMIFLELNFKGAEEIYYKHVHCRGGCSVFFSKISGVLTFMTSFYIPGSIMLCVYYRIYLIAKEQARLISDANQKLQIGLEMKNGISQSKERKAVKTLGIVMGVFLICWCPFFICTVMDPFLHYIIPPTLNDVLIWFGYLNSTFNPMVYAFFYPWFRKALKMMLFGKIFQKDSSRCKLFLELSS
#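 test system = CHO RD-HGA16 cells carrying human TAAR1 plus Gα16 | schedule = 17-24 h seeding, 75 min 37 °C dye, 30 min RT | compound dosing = 3 µM single concentration | control set = DMSO and PEA EC100 | replicates = n 1 | signal = Fluo-8 fluorescence, 5 s baseline then 140 s kinetic read | measure = percent activation vs PEA EC100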
# TAAR1 antagonist – human TAAR1 antagonism | inhibition, % at 3 µM | Q96RJ0 | actives 1.5% (n = 360,000) | CHO RD-HGA16 TAAR1, Fluo-8 calcium fluorescence, antagonist;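 active = inhibition above a per-plate cutoff, the mean inhibition of test compounds on that plate plus 3 SD, cut at about 49% in these data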
#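 Test system – hTAAR1-expressing CHO RD-HGA16 cells, Gα16-coupled · Reagent – β-PEA at EC80 concentration, post-compound challenge · Compound dosing – 3 µM, single point · Timing – 140 s kinetic read after compound, 140 s after agonist · Detection – Fluo-8 intracellular calcium dye fluorescence, real-time kinetic reads · Control set – DMSO and EC80 PEA controls · Repeats – n of 1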
# MC4R antag cAMP – human MC4R antagonism in cAMP assay. inhibition, % at 6.5 µM. actives 0.48% (n = 360,000). P32245. MC4R-expressing cells, MTII-stimulated cAMP, LANCE TR-FRET. AID 540295;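 active = inhibition above its plate's cutoff, the mean of tested wells on that plate plus 3 SD, cut at about 29% in these data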
#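 Material: U2OS-MC4R stable cell line | Reagent: Melanotan II challenge after compound preincubation | Doses: One concentration, 6.5 µM nominal | Incubation: 30-min compound preincubation, 1-h Melanotan II challenge, 1-h detection, room temperature | Signal: TR-FRET cAMP assay | Replicates: One well per compound, no replicates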
# Beta2AR agonist – activates human beta-2 adrenergic receptor causing internalization. P07550. response, % (no concentration beside the values). actives 0.43% (n = 340,000). Am2.2-beta2AR cells, FAP receptor internalization, flow cytometry;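 active = response above a set limit, near 3 SD of response in nonfluorescent compounds, cut at about 42% in these data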
# OPRM1 ag – OPRM1 agonism in mouse HTR2A counterscreen; shares compounds with HTR2A ag; U2OS OPRM1 beta-arrestin PathHunter, luminescence; DMSO 0%, DAMGO 9.3 µM 100%; activation, % at 9.3 µM; actives 5.3% (n = 2,300);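 active = mean activation above the mean of DMSO-only wells plus 3 SD, cut at about 0.5% in these data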
# m5-HT2A ag conf – confirmation of mouse HTR2A serotonin receptor agonists; actives 19% (n = 2,300); AID 624381; activation, % at 7.6 µM; shares compounds with HTR2A ag; CHO-K1 PathHunter beta-arrestin recruitment, luminescence; DMSO 0%, 30 µM serotonin 100%;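 active = mean activation across triplicates above the hit threshold derived in the original primary screen, cut at about 15% in these data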
# A number is an active result; - = inactive; . = no result given.
SMILES,HTR2A ag,MC4R ag barr,TAAR1 ag,TAAR1 antagonist,MC4R antag cAMP,Beta2AR agonist,OPRM1 ag,m5-HT2A ag conf
Cc1[nH]c2ccccc2c1CC(=O)Nc1ccc(Nc2cccnc2)c(-c2ccc(Cl)c(Cl)c2)c1,.,.,-,-,.,.,.,.
CC1CC(C)CN(CCOCCSc2ccccc2)C1 (centres undefined),15.6,-,-,-,-,-,-,-
COc1cccc(CNCCNC(=O)c2nonc2N)c1,19,-,-,-,-,-,-,-
Cc1ccc(S(=O)(=O)Nc2c(NC3CCCCC3)c3ccccc3oc2=O)cc1C,-,-,-,-,-,-,.,.
Cc1nc(-c2cccnc2)sc1C(=O)Nc1ccc(Cl)cc1,-,-,-,-,-,-,.,.
CCCCNC(=O)c1cccnc1SCC(=O)Nc1ccccc1OC,-,-,-,-,-,-,.,.
COC(=O)CSc1ccc(S(=O)(=O)N2CCC(C)CC2)cc1[N+](=O)[O-],17,-,-,-,-,-,-,-
O=C(COc1ccccc1)NNC(=S)NC(=O)c1ccccc1,-,-,-,-,-,-,.,.
COc1ccc(NC(=O)c2ccc(Cl)c(S(=O)(=O)N3CC(C)OC(C)C3)c2)cn1 (centres undefined),-,-,-,-,-,-,.,.
CCCN(C(=O)c1cc(S(=O)(=O)N(C)c2ccc(OCC)cc2)ccc1C)C1CCS(=O)(=O)C1 (centres undefined),-,-,-,-,-,-,.,.
CC(=O)c1c(C)[nH]c(C(=O)CN2C(=O)NC(C)(CCC(C)C)C2=O)c1C (centres undefined),-,-,-,-,-,-,.,.
CS(=O)(=O)c1ccc(NS(=O)(=O)c2ccc(Cl)c(C(=O)NCc3ccco3)c2)cc1,19.2,-,-,-,-,-,-,-
O=C1C2C(c3cccc(/C=C/c4ccccc4)c3)CC=CC2C(c2ccc(C(F)(F)F)cc2)N1Cc1ccccc1 (centres undefined),17.3,-,-,-,-,-,-,-
c1ccc(CN2CCN(c3ncccn3)CC2)cc1,35,-,-,-,-,-,-,98
O=C(O)/C=C\C(=O)Nc1ccc(N2CCN(c3cccc(Cl)c3)CC2)cc1,17,-,-,-,-,-,-,-
S=c1[nH]nc2ccccn12,20.9,-,-,-,-,-,-,-
CCOC(=O)[C@H]1[C@H]2COc3ccccc3[C@@H]2N2C(=O)c3cc(F)c(F)cc3NC(=O)[C@@]12C,14.7,-,-,-,-,-,-,-
CSc1nnc(-c2cccc(NC(=S)NN)c2)o1,27,-,-,-,-,74,-,-
O=C(O)C1CSC(c2ccc3c(c2)OCO3)N1 (centres undefined),15.8,-,-,-,-,-,-,-
C=CCN1CC(COCCCC)Oc2ccc(Cl)cc2S1(=O)=O (centres undefined),.,.,-,-,.,.,.,.
CCN(c1ccc(OC)cc1)S(=O)(=O)c1ccc(-c2ccc(=O)[nH]n2)o1,-,-,-,-,-,-,.,.
COc1ccc(NC(=O)CSc2nc3c(c(=O)n2C)SCC3)cc1OC,-,-,-,-,-,-,.,.
OCc1ccccc1OCc1ccccc1,.,.,-,-,.,.,.,.
CNc1cccc(-c2ccc(N3CCN(C)CC3)nc2)n1,-,-,-,-,-,.,.,.
